Test results as given in ChEMBL document CHEMBL4342502, “Synthesis and Antichlamydial Activity of Molecules Based on Dysregulators of Cylindrical Proteases” (J Med Chem, 2020).
≈ marks a conversion by molar mass, not a printed value. Calls of active or inactive are those of the source. The calls are words filed in the database; no cut-off is given here.

Assays:
Chlamydia trachomatis [1] = test: Inhibition of recombinant Chlamydia trachomatis Serovar LGV-L2 C-terminal 6xhis-tagged ClpP1/ClpP2 dimer expressed in Escherichia coli at 0.1 to 1 uM by […] fluorescent peptide assay
Chlamydia trachomatis [2] = test: (§1) Anti-chlamydial activity against Chlamydia trachomatis Serovar LGV-L2 infected in Hep2 cells assessed as reduction in chlamydial inclusion growth by measuring appearance of small and irregular inclusions at 50 ug/ml treated at 8 hrs post-infection and 24 hrs later re-infecting fresh Hep2 cells monolayer with infected cells and measured at 24 hrs post re-infection by immunofluorescence staining based microscopy analysis; format: functional, organism-based
In short: (§2)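 HEp-2 cells in DMEM with 10% FBS, infected with C. trachomatis L2 at MOI 1. Compounds added 8 hpi in triplicate; DMSO stocks at 50 mg/mL. At 24 hpi lysates collected in sucrose storage medium, frozen at −80 °C, and used to infect fresh HEp-2 monolayers in 10-fold dilutions. After 24 h, stained with goat anti-MOMP and Alexa488 secondary. Inclusions counted in 15 fields at 20x; IFU = mean count per field corrected for dilution.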

HEp-2 = test: Toxicity in human Hep2 cells infected with Chlamydia trachomatis Serovar LGV-L2 at 100 ug/ml treated at 8 hrs post-infection and 24 hrs later re-infecting fresh Hep2 cells monolayer with infected cells and measured at 24 hrs post re-infection by immunofluorescence staining based microscopy analysis; format: cell-based
Chlamydia trachomatis [3] = test: as §1, with “growth” for “growth by measuring appearance of small and irregular inclusions at 50 ug/ml”; format: functional, organism-based
In short: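 HEp-2 cells grown in DMEM with 2% L-glutamine and 10% FBS at 37 °C. Infected with C. trachomatis L2 at MOI 1, with compound added in triplicate at 8 hpi. At 24 hpi, lysates were collected in sucrose storage medium, frozen at −80 °C and passed as 10-fold dilutions onto fresh HEp-2. After 24 h, stained with goat anti-MOMP then Alexa488 secondary. IFU taken as mean inclusions across 15 fields (20x), corrected for dilution.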

Chlamydia trachomatis [4] = test: as §1, with “50 to 100” for “50”; format: functional, organism-based; in short: as §2
Chlamydia trachomatis [5] = test: as §1, with “12.5” for “50”, “analysis relative to control” for “analysis”; format: functional; settings: Serovar LGV-L2, HEp-2; in short: as §2
Chlamydia trachomatis [6] = test: (§3) Anti-chlamydial activity against Chlamydia trachomatis Serovar LGV-L2 infected in Hep2 cells assessed as reduction in chlamydial inclusion yield at 50 ug/ml treated at 8 hrs post infection and incubated for 16 hrs followed by compound washout and further incubated for 24 hrs by immunofluorescence staining based microscopic assay; format: functional, organism-based
In short: (§4)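 Medium was then removed, wells washed three times with Hanks' balanced salt solution, and compound-free medium added; incubation continued 24 h. Read-out by IFU re-infection and anti-MOMP immunofluorescence, as in the IFU protocol.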

Chlamydia trachomatis [7] = test: as §3, with “48” for “24”; format: functional, organism-based
Chlamydia trachomatis [8] = test: as §3, with “Bacteriostatic” for “Anti-chlamydial”, “of” for “in chlamydial”, “size” for “yield”; format: functional, organism-based; in short: as §4
Escherichia coli = test: Antibacterial activity against Escherichia coli K12 assessed as bacterial growth inhibition at 32 ug/ml measured after 16 hrs by broth microdilution method; format: functional, organism-based; settings: K-12
In short: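 Broth microdilution in Mueller Hinton broth, triplicate. Direct colony suspension at 1.5 x 10^8 CFU/mL diluted to ~10^5 CFU/mL. Serial dilutions made from DMSO stocks at 1 mg/mL; vancomycin positive control, blank medium negative control. Incubated 16 h at optimum temperature. MIC is the lowest concentration without visible growth at 600 nm; mean of triplicate determinations.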

HeLa 229 = test: Cytotoxicity against human HeLa 229 cells assessed as reduction in cell viability at 50 ug/ml after 24 hrs by CCK-8 assay; format: cell-based; settings: hela 229, 24 h
In short: (§5)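 HeLa 229 and HaCaT cells in DMEM with 10% FBS and 1% penicillin/streptomycin, 37 °C, 5% CO2, seeded at 5000 cells/well. Next day treated with 50 μg/mL in triplicate, with matching DMSO controls. After 24 h, CCK-8 added for 2 h; corrected absorbance read at 450 nm.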

[9] = Half life in human liver microsomes at 1 ug/ml measured up to 60 mins by LC-MS/MS analysis; format: ADME, Microsome; settings: microsomes, 1 h
In short: (§6)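 Human liver microsomes (1.0 mg/mL protein) in 100 mM phosphate pH 7.4 with 10 mM MgCl2 and 2 mM NADPH, preincubated 10 min at 37 °C. Reaction started with compound at 1 μg/mL. Sampled at 0, 5, 15, 20, 30, 45 and 60 min and quenched in methanol with internal standard. Controls: no NADPH (negative), testosterone (positive). Analysed by LC-MS/MS, triplicate.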

[10] = Drug metabolism in human liver microsomes assessed as amount of drug modified at 1 ug/ml […] in presence of NADPH by LC-MS/MS analysis; format: ADME, Microsome; settings: read-out: Drug metabolism
[11] = Mutagenicity in Drosophila melanogaster somatic cells assessed as frequency of clone formation in ST crosses at 0.25 to 1 mM by SMART assay; format: ADME; settings: 1000 µM
In short: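 Drosophila SMART wing-spot assay, ST and HB crosses. Third-instar larvae (72 ± 4 h) placed on hydrated instant mashed potato medium containing compound at 0.25, 0.5 or 1.0 mM final. Negative control: water with 1% Tween-80 and 3% ethanol. Statistics by Frei and Würgler two-sided U test, P≤0.05.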

[12] = Toxicity in Drosophila melanogaster assessed as survival rate at 0.25 to 1 mM; settings: 1000 µM
In short: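 Drosophila SMART assay using third-instar larvae (72 ± 4 h) from ST and HB crosses. Larvae exposed in hydrated instant mashed-potato medium at 0.25, 0.5 and 1.0 mM final. Vehicle control: water with 1% Tween-80 and 3% ethanol. Survival of treated groups compared statistically with the vehicle control.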

Chlamydia trachomatis [13] = test: Activation of recombinant Chlamydia trachomatis Serovar LGV-L2 C-terminal 6xhis-tagged ClpP1/ClpP2 dimer expressed in Escherichia coli assessed as induction of casein degradation at 0.1 to 1 uM using FITC-labelled casein as substrate pretreated with enzyme for 30 mins followed by substrate addition and measured every 3 mins for 3 hrs in presence of AAA+ chaperone by fluorescence based tecan-plate reader assay
HaCaT = test: Cytotoxicity against immortal human HaCaT cells assessed as reduction in cell viability at 50 ug/ml after 24 hrs by CCK-8 assay; format: cell-based; in short: as §5
[14] = Intrinsic clearance in human liver microsomes at 1 ug/ml measured per mg protein up to 60 mins by LC-MS/MS analysis; format: ADME, Microsome; settings: microsomes, 1 h; in short: as §6

Row | Compound | inhibition (Chlamydia trachomatis [1]) | inhibition (Chlamydia trachomatis [2]) | Activity (HEp-2) | inhibition (Chlamydia trachomatis [3]) | IC50 (Chlamydia trachomatis [3]; Serovar LGV-L2, HEp-2) | inhibition (Chlamydia trachomatis [4]) | inhibition at 12.5 µg/mL (Chlamydia trachomatis [5]) | inhibition (Chlamydia trachomatis [6]) | inhibition (Chlamydia trachomatis [7]) | inhibition (Chlamydia trachomatis [8]) | inhibition (Escherichia coli) | Activity (HeLa 229) | t1/2 [9] | metabolised at 10 min, 1 ug/ml [10] | Activity [11] | Activity [12] | Activity (Chlamydia trachomatis [13]) | Activity (HaCaT) | microsomal intrinsic clearance [14]
1 | CC(C)(C(=O)N1CCN(Cc2ccc(Cl)cc2)CC1)S(=O)(=O)c1ccc(C(F)(F)F)cn1 | inactive | Active | Non-Toxic | Dose-dependent effect | 5.2 µg/mL (≈ 10.6 µM) | Active | 60% | inactive | inactive | Active | inactive | Non-Toxic | < 2 min | 90% | Non-Toxic | Non-Toxic | inactive |  | 
2 | CC(C)(C(=O)NCCCc1ccccc1)S(=O)(=O)c1ccc(C(F)(F)F)cc1 |  |  |  |  |  |  |  |  |  |  | inactive | Toxic | 6.13 min | 90% | Non-Toxic | Non-Toxic |  | Toxic | 113.09 µL/min
